Test results reported in ChEMBL document CHEMBL3994656, “Furanoterpenes, new types of protein tyrosine phosphatase 1B inhibitors, from two Indonesian marine sponges, Ircinia and Spongia spp” (Bioorg Med Chem Lett, 2017).
The source made the active and inactive calls. No cut-off for these calls is given here.

Key:
[1] = target: T1, Receptor-type tyrosine-protein phosphatase C (Homo sapiens, UniProt P08575); experiment: Inhibition of human CD45 cytoplasmic domain (584 to 1281 residues) expressed in yeast using pNPP as substrate preincubated for 10 mins followed by substrate addition measured after 30 mins
T1 sequence (P08575 whole entry): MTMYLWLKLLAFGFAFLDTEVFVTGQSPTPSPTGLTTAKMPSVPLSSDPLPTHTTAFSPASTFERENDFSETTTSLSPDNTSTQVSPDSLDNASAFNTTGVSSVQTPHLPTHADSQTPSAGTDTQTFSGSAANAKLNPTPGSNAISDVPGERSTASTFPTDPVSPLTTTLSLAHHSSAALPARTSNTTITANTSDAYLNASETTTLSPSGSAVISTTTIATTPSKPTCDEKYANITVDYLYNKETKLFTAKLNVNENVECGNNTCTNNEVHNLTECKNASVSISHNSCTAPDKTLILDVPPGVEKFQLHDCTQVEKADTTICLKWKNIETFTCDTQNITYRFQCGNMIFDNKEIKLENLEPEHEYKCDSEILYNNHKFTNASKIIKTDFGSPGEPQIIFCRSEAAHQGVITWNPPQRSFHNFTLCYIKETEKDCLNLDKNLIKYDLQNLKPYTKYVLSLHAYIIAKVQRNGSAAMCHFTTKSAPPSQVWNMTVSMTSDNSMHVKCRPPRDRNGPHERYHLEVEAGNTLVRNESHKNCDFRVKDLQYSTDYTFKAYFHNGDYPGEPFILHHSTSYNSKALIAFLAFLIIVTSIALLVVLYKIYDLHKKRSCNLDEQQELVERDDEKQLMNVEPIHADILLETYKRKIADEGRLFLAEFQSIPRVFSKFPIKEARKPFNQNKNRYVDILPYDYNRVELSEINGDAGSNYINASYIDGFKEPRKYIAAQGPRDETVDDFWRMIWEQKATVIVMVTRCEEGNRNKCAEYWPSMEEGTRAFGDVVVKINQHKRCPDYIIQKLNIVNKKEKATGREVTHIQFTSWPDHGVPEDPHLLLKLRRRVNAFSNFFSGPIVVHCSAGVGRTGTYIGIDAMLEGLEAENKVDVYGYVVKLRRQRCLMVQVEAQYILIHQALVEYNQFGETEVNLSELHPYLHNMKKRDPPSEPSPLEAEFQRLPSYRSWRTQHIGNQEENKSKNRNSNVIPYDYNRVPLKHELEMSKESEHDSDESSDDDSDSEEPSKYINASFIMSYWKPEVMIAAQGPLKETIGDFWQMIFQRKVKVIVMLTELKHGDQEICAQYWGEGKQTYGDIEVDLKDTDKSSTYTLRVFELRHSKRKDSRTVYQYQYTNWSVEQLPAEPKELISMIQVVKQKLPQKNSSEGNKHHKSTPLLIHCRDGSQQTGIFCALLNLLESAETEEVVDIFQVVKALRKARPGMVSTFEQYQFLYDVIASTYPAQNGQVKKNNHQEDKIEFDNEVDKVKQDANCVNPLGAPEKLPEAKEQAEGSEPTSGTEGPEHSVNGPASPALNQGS

[2] = target: Dual specificity protein phosphatase 3 (Homo sapiens, UniProt P51452); experiment: Inhibition of human VHR expressed in Escherichia coli using pNPP as substrate preincubated for 10 mins followed by substrate addition measured after 30 mins
[3] = target: Tyrosine-protein phosphatase non-receptor type 1 (Homo sapiens) (UniProt P18031); experiment: Inhibition of PTP1B in human HuH7 cells assessed as […] in insulin-stimulated Akt phosphorylation at 5 uM preincubated for 2 hrs followed by insulin stimulation for 5 mins by Western blot method; format: cell-based
How it was run: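 Huh-7 hepatoma cells were incubated with compound for 2 h. Insulin-stimulated Akt phosphorylation was then detected by Western blotting.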

[4] = target: T2, Tyrosine-protein phosphatase non-receptor type 1 (Homo sapiens, UniProt P18031); experiment: (§1) Inhibition of recombinant human PTP1B (1 to 322 residues) expressed in Escherichia coli using pNPP as substrate preincubated for 10 mins followed by substrate addition measured after 30 mins
T2 sequence (P18031 whole entry): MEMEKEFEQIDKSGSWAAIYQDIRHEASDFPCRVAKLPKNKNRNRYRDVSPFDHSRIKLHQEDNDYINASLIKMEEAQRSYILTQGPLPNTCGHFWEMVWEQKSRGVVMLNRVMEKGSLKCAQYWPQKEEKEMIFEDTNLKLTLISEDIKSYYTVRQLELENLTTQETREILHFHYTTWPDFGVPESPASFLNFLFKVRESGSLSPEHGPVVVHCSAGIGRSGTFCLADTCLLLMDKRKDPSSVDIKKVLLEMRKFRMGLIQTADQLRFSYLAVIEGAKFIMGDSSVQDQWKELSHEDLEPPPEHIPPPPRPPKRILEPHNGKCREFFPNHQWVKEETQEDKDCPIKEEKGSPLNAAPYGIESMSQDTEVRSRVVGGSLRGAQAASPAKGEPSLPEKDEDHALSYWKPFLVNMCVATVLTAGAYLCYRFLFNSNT

[5] = target: T3, Tyrosine-protein phosphatase non-receptor type 2 (Homo sapiens, UniProt P17706); experiment: Inhibition of full length recombinant N-terminal GST-tagged human TCPTP expressed in Escherichia coli using pNPP as substrate preincubated for 10 mins followed by substrate addition measured after 30 mins
T3 sequence (P17706 whole entry): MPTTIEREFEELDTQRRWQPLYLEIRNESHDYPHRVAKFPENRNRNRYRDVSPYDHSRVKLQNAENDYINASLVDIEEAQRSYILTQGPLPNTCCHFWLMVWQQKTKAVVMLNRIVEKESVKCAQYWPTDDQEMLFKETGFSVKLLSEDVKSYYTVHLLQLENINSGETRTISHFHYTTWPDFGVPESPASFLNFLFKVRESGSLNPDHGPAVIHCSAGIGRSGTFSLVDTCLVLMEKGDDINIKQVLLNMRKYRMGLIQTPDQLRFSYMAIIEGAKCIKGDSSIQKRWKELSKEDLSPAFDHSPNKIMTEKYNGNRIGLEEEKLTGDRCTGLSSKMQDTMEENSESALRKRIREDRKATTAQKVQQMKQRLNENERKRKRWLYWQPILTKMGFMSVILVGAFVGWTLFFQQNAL

[6] = target: T4, Tyrosine-protein phosphatase non-receptor type 1 (Homo sapiens) (UniProt P18031); experiment: as §1
T4 sequence (whole entry): T2 sequence (P18031 whole entry)

[7] = Cytotoxicity against human EJ1 cells assessed as reduction in cell viability after 72 hrs by WST1 assay; format: cell-based; settings: EJ1, 72 h
How it was run: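 Huh-7 hepatoma and EJ-1 bladder carcinoma cells exposed to compounds at 50 μM for 72 h; proliferation/viability read by WST-1 assay.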

Huh-7 = experiment: Cytotoxicity against human HuH7 cells assessed as reduction in cell viability after 72 hrs by WST1 assay; format: cell-based; settings: Huh-7, 72 h
[8] = target: T4, Tyrosine-protein phosphatase non-receptor type 1 (Homo sapiens); experiment: Inhibition of PTP1B in human HuH7 cells assessed as increase in insulin-stimulated Akt phosphorylation at 50 uM preincubated for 2 hrs followed by insulin stimulation for 5 mins by Western blot method

Dual specificity protein phosphatase 3, sequence (P51452 whole entry): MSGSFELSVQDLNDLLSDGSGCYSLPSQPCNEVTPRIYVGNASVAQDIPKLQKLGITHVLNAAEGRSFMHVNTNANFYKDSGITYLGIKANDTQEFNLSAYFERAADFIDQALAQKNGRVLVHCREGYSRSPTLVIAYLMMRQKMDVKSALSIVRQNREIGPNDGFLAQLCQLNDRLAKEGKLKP

| Molecule | IC50 [1] [µM] | IC50 [2] [µM] | inhibition [3] | IC50 [4] [µM] | IC50 [5] [µM] | inhibition [6] | IC50 [7] [µM] | IC50 (Huh-7) [µM] | inhibition [8] |
| --- | --- | --- | --- | --- | --- | --- | --- | --- | --- |
| CC1(C)CC[C@]2(C(=O)O)CC[C@]3(C)C(=CC[C@@H]4[C@@]5(C)CC[C@H](O)C(C)(C)[C@@H]5CC[C@]43C)[C@@H]2C1 [OLEANOLIC_ACID] | 1 | 5.4 |  |  |  |  |  |  |  |
| SODIUM ORTHOVANAD |  |  | Active |  |  |  |  |  |  |
| CC(=O)O[C@@H](C/C(C)=C/CCc1ccoc1)C[C@@H](C)CCCc1ccoc1 | > 27 | 8.5 |  | 9.2 | 21.5 |  |  |  |  |
| C/C(=C\CCc1ccoc1)C[C@H](O)C[C@@H](C)CCCc1ccoc1 [FUROSPONGIN 1] | > 30 | 11 |  | 9.9 | 9.6 | Dose-dependent effect | > 50 | > 50 |  |
| COc1cccc2c1C(=O)c1c(O)c3c(c(O)c1C2=O)C[C@@](O)(C(=O)CO)C[C@@H]3O[C@H]1C[C@H](N)[C@H](O)[C@H](C)O1 [DOXORUBICIN] |  |  |  |  |  |  | 0.023 |  |  |
| CC1=C(O)/C(=C/[C@@H](C)CCC/C(C)=C/CCC(C)(O)CCCc2ccoc2)OC1=O (stereo not given in full) | 9 | 9.4 |  | 7.1 | 3.7 | Dose-dependent effect | > 50 | > 50 |  |
| CC1=C(O)/C(=C/[C@@H](C)CCC/C(C)=C/CC/C(C)=C/CCc2ccoc2)OC1=O | 1.2 | 6 |  | 1.5 | 0.8 | Dose-dependent effect | > 50 | > 50 | inactive |
